Compound activity: PubChem, several laboratories
Runt-CBFb FRET: Runt domain-CBFb interaction inhibition; Q01196+Q13951; Cerulean-Runt/Venus-CBFb FRET ratio 530/480, 1 h; inhibition, % at 20 µM; 220,000 compounds, 0.46% hits; AID 1496;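 active = inhibition over about 50% at 20 µM in the single-dose screen, limit read from the data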
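Assay system: Cerulean-tagged RUNX1 Runt domain (FRET donor) fusion protein / Amount: 100 nM each of Venus-CBFb and Cerulean-Runt domain / Medium: Tris buffer pH 7.5 with salts and BSA / Also added: Venus-CBFb 100 nM / Schedule: 1 h complex formation plus 1 h compound treatment, room temperature / Signal: FRET fluorescence / Read-out: loss of energy transfer signal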
Hck-Nef inh: inhibitors of human Hck kinase activated by Nef. P08631. Recombinant Hck-YEEI plus Nef, Z-Lyte FRET kinase assay. inhibition, % at 20 µM. 220,000 compounds, 0.68% hits;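 active = Hck-Nef kinase inhibition above about 50%, limit read from the data; inactive = inhibition below that limit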
p97 ATPase inh: blocks human p97 ATPase activity. recombinant p97 ATPase, Kinase-Glo ATP luminescence, 3 h. inhibition, % at 8 µM. 220,000 compounds, 0.42% hits; in the data active = inhibition above about 15%
TbHK1 inh: T. brucei hexokinase 1 inhibition. recombinant TbHK1, G6PDH-coupled NADH A340. inhibition, % at 10 µM. 220,000 compounds, 0.11% hits;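 active = inhibition of 50% or more in the single-dose primary screen; inactive = inhibition below 50%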
Runt-SMMHC FRET: blocks binding of human RUNX1 Runt domain to CBFb-SMMHC; Cerulean-Runt/Venus-CBFb-SMMHC FRET ratio 530/480, 1 h; AID 1434; 220,000 compounds, 0.74% hits; inhibition, % at 20 µM;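 active = mean inhibition across duplicate retests at 20 µM reaching about 50%, limit read from the data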;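 also: inhibitors lower the FRET ratio by blocking Runt binding to CBFb-SMMHC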
RanGTP-Imp inh: disruptors of Ran-importin-beta complex formation – biochemical, FRET, CFP-Ran, YFP-importin-beta, homogeneous, primary screen. AID 2216. cell-free CFP-Ran/YFP-importin-beta FRET ratio. 300,000 compounds, 1.1% hits. inhibition, % (no concentration beside the values);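 active = more than half of the replicate wells show a fall in the fluorescence ratio signal beyond about 16%, limit read from the data, passing the limit was not always enough; inconclusive = exactly half of the replicate wells pass the set limit; inactive = fewer than half of replicates pass the limit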
Hck Nef conf: Hck-Nef kinase inhibition, confirmation; shares compounds with Hck-Nef inh; Recombinant Hck-YEEI:Nef, Z-Lyte FRET kinase assay; calls only at 10 µM; 1,300 compounds, 28% hits;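 active = average inhibition of at least 50%, with Z-scores no higher than 3 in both the phospho-tyrosine peptide and fluorescence counterscreens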
Hits are given with their value; n = inactive; u = inconclusive; x = no result given; + = active, no number. A selection: hits, their analogues and other compounds. The true share with any hit is near 2.1%.

SMILES	Runt-CBFb FRET	Hck-Nef inh	p97 ATPase inh	TbHK1 inh	Runt-SMMHC FRET	RanGTP-Imp inh	Hck Nef conf
O=C(N=Nc1c(O)[nH]c2ccccc12)c1ccc(CN2CCOCC2)cc1	n	94.5	n	n	n	n	+
CCOC(=O)NCCOC(=O)Nc1ccc(Cl)cc1	n	58	n	n	n	n	n
CCCCNC(=O)C(=O)N/N=C/c1ccc(OCC(=O)Nc2cccc(OC)c2)c(OC)c1	n	71	n	n	n	n	+
COc1cccc(CN2C(=O)c3ccccc3S2(=O)=O)c1	x	x	x	x	x	n	x
Cc1ccc2nc(SC(C)C(=O)NCc3ccc4c(c3)OCO4)[nH]c2c1 (stereo unspecified)	n	n	n	n	n	n	x
CC(C)(C)n1nc(-c2ccc(F)cc2)c2c(N)ncnc21	n	109	n	n	n	u	+
Cc1c(OC(=O)CNC(=O)OC(C)(C)C)ccc2c3c(c(=O)oc12)CCC3	n	64	n	n	83	x	x
CCCCCCCCOc1ccc(C2OC34CCCCC3C(C#N)(C#N)C2(C#N)C(=N)O4)cc1 (stereo unspecified)	n	n	n	n	55.7	43.6	x
CCN(CC)C(=O)c1cc2c(=O)n3cccc(C)c3nc2n1C	n	n	n	n	n	n	x
COc1cc(/C=C2\SC(c3ccccc3)=NC2=O)cc(Cl)c1O	n	50	n	n	69	n	+
O=c1cc(N2CCCCC2)[nH]c(=O)n1C1CCCCC1	n	n	n	n	n	n	x
Cc1ccc(-c2nn(C(C)(C)C)c3ncnc(NS(=O)(=O)c4ccc([N+](=O)[O-])cc4)c23)cc1	n	n	n	n	n	n	x
N=Nc1c(O)n(CC(=O)Nc2ccccc2)c2ccccc12	x	x	x	x	x	n	x
CC(C(=O)N1CCC(C(N)=O)CC1)N(c1ccc(Oc2ccccc2)cc1)S(C)(=O)=O (stereo unspecified)	n	n	n	n	n	n	x
CCOC(=O)c1cc(-c2ccccc2)sc1NC(=O)COC(=O)c1ccc(Cl)c(S(N)(=O)=O)c1	n	n	n	n	n	n	x
Cc1ccc(-c2nc3ccccc3s2)cc1NC(=O)c1cc(-n2cnnc2)ccc1Cl	x	91	n	n	n	n	n
COc1ccc2nc3c(cc2c1)c(NC(=O)C1CCCO1)nn3CC(C)C (stereo unspecified)	n	59	n	n	61	119	n
CCOC(=O)C(=NCCCN1CCOCC1)NNc1cccc(C(F)(F)F)c1	n	n	n	n	n	n	x
COc1ccc2[nH]c(-c3ccccc3)cc2c1	n	n	n	n	n	n	x
O=C1/C(=C\c2ccco2)SC(=S)N1C1CCS(=O)(=O)C1 (stereo unspecified)	n	69	n	n	n	n	n
Cc1ccc(NC(=S)NC(=O)/C=C/c2ccco2)c(O)c1	n	84.7	n	n	n	n	+
COc1ccc(C2=NN(C(=O)c3ccco3)C(c3cc4ccccc4nc3Cl)C2)cc1 (stereo unspecified)	n	51	n	n	n	n	n
COc1ccc(C(=O)N2CCCC(C(=O)N3CCCCCC3)C2)cc1 (stereo unspecified)	n	56.9	n	n	n	n	n
CS/C(=N\S(=O)(=O)c1cccs1)NC(=O)CSc1nc2ccccc2s1	n	n	n	n	n	n	x
O=C(/C=C/c1ccco1)Nc1ccccc1C(=O)O	n	54.8	n	n	n	n	n
SMILES	Runt-CBFb FRET	Hck-Nef inh	p97 ATPase inh	TbHK1 inh	Runt-SMMHC FRET	RanGTP-Imp inh	Hck Nef conf
Cc1ccc(C)c(NC(=O)CN(C)C(=O)c2ccccc2OCc2ccccc2Cl)c1	x	x	x	x	x	n	x
O=C(c1ccccc1Br)N1CCN(Cc2ccc3c(c2)OCO3)CC1	x	x	x	x	x	n	x
Cc1ccc(NC(=S)NCC(O)c2ccccc2)c(C)c1 (stereo unspecified)	x	x	x	x	x	n	x
O=C(N/N=C/c1cc2c(cc1Cl)OCO2)c1cc(-c2ccccc2)n[nH]1	x	x	x	x	x	n	x
O=C(CCC(=O)N1CCCC1)Nc1ccc(Cl)c(Cl)c1	x	x	x	x	x	n	x
O=C(c1ccncc1)N1CCN(c2ccc(F)cc2)CC1	n	n	n	n	n	n	x
Cc1cccc(/C=N/c2sc3c(c2C(=O)OC(C)(C)C)CCN(C)C3)c1O	n	n	n	n	n	u	x
CC(=O)/C(=C(/O)c1ccccc1)c1nc2ccccc2[nH]1	n	124	n	n	n	n	+
